Each block holds one compound with its values, some of them ahead of it.
Columns and labels:
[1] = biological target: T1, Guanylate cyclase soluble subunit alpha-1 (Rattus norvegicus) (UniProt P19686); assay: Activation of recombinant rat sGC alpha1 subunit expressed in CHO cells assessed as induction of [32P-cGMP] formation using alpha-[32P-GTP] as substrate measured after 6 mins by luminescence assay; assay type: cell-based; conditions: filed as activator
T1 sequence (whole entry): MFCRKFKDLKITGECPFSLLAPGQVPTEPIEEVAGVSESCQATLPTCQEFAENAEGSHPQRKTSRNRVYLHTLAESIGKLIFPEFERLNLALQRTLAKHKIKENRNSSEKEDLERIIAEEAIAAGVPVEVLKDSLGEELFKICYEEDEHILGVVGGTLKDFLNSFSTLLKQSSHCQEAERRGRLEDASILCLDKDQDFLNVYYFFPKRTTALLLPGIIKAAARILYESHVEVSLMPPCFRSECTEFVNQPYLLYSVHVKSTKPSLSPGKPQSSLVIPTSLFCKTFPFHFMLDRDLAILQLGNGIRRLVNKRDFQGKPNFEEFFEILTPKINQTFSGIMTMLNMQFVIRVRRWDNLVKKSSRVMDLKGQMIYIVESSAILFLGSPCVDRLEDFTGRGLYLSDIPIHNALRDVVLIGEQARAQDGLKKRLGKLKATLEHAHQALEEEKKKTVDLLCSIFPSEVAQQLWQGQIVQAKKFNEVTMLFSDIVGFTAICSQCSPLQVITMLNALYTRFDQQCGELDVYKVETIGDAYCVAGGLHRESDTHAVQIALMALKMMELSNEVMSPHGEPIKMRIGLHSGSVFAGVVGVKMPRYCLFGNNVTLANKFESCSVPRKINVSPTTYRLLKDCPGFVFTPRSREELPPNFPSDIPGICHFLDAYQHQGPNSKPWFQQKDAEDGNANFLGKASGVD

[2] = Activation of recombinant rat sGC expressed in CHO cells by luminescence assay; assay type: cell-based
How it was run: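 Stable CHO reporter cell line overexpressing rat sGC; cGMP formation read as luminescence. EC50 from concentration–response. MEC taken as lowest concentration giving at least threefold increase in basal luminescence.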

[3] = Induction of CYP3A4 in human hepatocytes using phenacetin as substrate incubated for 60 mins by LC-MS/MS analysis; conditions: 1 h
[4] = Plasma clearance in iv dosed Beagle dog measured up to 24 hrs by LC-MS analysis; assay type: ADME, organism-based, Canis lupus familiaris
[5] = Clearance in Wistar rat at 0.3 mg/kg, iv measured up to 24 hrs by LC-MS analysis; assay type: ADME, organism-based; conditions: in vivo
How it was run: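 Rats dosed iv at 0.3 mg/kg; blood clearance determined.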

[6] = Plasma clearance in iv dosed cynomolgus monkey measured up to 24 hrs by LC-MS analysis; assay type: ADME, organism-based, Macaca fascicularis
[7] = biological target: T1, Guanylate cyclase soluble subunit alpha-1 (Rattus norvegicus); assay: Activation of recombinant rat sGC alpha1 subunit expressed in CHO cells assessed as induction of [32P-cGMP] formation by measuring efficacy using alpha-[32P-GTP] as substrate measured after 6 mins by luminescence assay relative to control; assay type: cell-based
[8] = Volume of distribution at steady state in iv dosed Wistar rat measured up to 24 hrs by LC-MS analysis; assay type: ADME, organism-based; conditions: in vivo, read-out: Vdss
How it was run: (§1)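 Three animals per species and strain received an intravenous dose. Steady-state volume of distribution (L/kg) was derived from the blood concentration–time profile, alongside blood clearance and terminal half-life.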

[9] = Oral bioavailability in Beagle dog measured up to 24 hrs by LC-MS analysis; assay type: ADME, organism-based, Canis lupus familiaris; conditions: in vivo
[10] = Half life in iv dosed Beagle dog measured up to 24 hrs by LC-MS analysis; assay type: ADME, organism-based, Canis lupus familiaris; conditions: in vivo
[11] = Half life in iv dosed Wistar rat measured up to 24 hrs by LC-MS analysis; assay type: ADME, organism-based; conditions: in vivo
[12] = Volume of distribution at steady state in iv dosed Beagle dog measured up to 24 hrs by LC-MS analysis; assay type: ADME, organism-based, Canis lupus familiaris; conditions: in vivo, read-out: Vdss; how it was run: as §1
[13] = Oral bioavailability in Wistar rat measured up to 24 hrs by LC-MS analysis; assay type: ADME, organism-based; conditions: in vivo

- MEC [1]: 3 nM
SMILES: Cc1c(CCC(=O)O)cccc1NC(=O)[C@H](c1ccc(Cn2nc(C(F)(F)F)ccc2=O)cc1)C1CCCC1

- MEC [1]: 300 nM
SMILES: CCN(C)C(C(=O)Nc1cccc(CCC(=O)O)c1C)c1ccc(CN2N=C(c3ccccc3)OCC2=O)cc1 (stereo not given)

- MEC [1]: 1000 nM
SMILES: Cc1c(CCC(=O)O)cccc1NC(=O)C(c1ccc(CN2CCOC(c3ccccc3)=N2)cc1)C1CCCC1 (racemic)

- MEC [1]: 100 nM
SMILES: CC(C)(CCCCNC(=O)[C@H](c1ccc(CN2N=C(c3ccccc3)OCC2=O)cc1)C1CCCC1)C(=O)O

- EC50 ([2]; cho): 10 nM
- Activity [3]: < 29 nM
SMILES: CC(C)C(CC(=O)O)c1ccc(Cl)c(NC(=O)[C@H](c2ccc(Cl)cc2)[C@@H](C)C(F)(F)F)c1 (stereo in doubt; 44b) [listing 1 of 2 here]

- MEC [1]: 100 nM
SMILES: O=C(N[C@@H](CO)c1ccccc1)C(c1ccc(Cn2nc(-c3ccccc3)c3ccccc3c2=O)cc1)C1CCCC1 (stereo not given in full)

- MEC [1]: 30 nM
SMILES: Cc1c(CCC(=O)O)cccc1NC(=O)[C@H](c1ccc(CN2N=C(c3ccccc3)OCC2=O)cc1)C(C)C

- MEC [1]: 300 nM
SMILES: O=C(O)CCc1cccc(NC(=O)[C@@H](c2ccc(CN3N=C(c4ccccc4)OCC3=O)cc2)C2CCCC2)c1

- clearance [4]: 30 mL/min/kg
- MEC [1]: 10 nM
- clearance [5]: 5.17 mL/min/kg
- clearance [6]: 23.3 mL/min/kg
SMILES: O=C(NCCCCC1(C(=O)O)CC1)[C@H](c1ccc(CN2N=C(c3ccccc3)OCC2=O)cc1)C1CCCC1

- clearance [4]: 23.3 mL/min/kg
- MEC [1]: 3 nM
- clearance [5]: 27 mL/min/kg
- clearance [6]: 16.7 mL/min/kg
SMILES: C[C@H]([C@H](C(=O)Nc1cccc(CCC(=O)O)c1)c1ccc(CN2N=C(c3ccccc3)OCC2=O)cc1)C(F)(F)F

- MEC [1]: 3 nM
- EC50 ([2]; CHO): 70 nM
- Activity [3]: 2245 nM
- Efficacy ([7]; filed as activator): 52%
SMILES: C[C@H]([C@H](C(=O)Nc1cc(C2(CC(=O)O)COC2)ccc1Cl)c1ccc(Cl)cc1)C(F)(F)F

- MEC [1]: 300 nM
- Efficacy [7]: 1.2%
SMILES: C[C@H]([C@H](C(=O)Nc1ccc(Cl)c(CC2(C(=O)O)CC2)c1)c1ccc(Cl)cc1)C(F)(F)F

- MEC [1]: 1 nM
- EC50 ([2]; CHO): 5 nM
- Activity [3]: 256 nM
- Efficacy [7]: 37%
SMILES: C[C@H]([C@H](C(=O)Nc1cc(C2(CC(=O)O)CCC2)ccc1Cl)c1ccc(Cl)cc1)C(F)(F)F

- MEC [1]: 20 nM
- Efficacy [7]: 4%
SMILES: C[C@H]([C@H](C(=O)Nc1cccc(CC2(C(=O)O)CC2)c1)c1ccc(Cl)cc1)C(F)(F)F

- MEC [1]: 7 nM
SMILES: CC[C@H](C)[C@H](C(=O)Nc1cccc(CCC(=O)O)c1C)N1CCC(CN2N=C(c3ccccc3)OCC2=O)CC1

- MEC [1]: 1 nM
SMILES: CC[C@@H](C)[C@H](C(=O)Nc1cccc(CCC(=O)O)c1C)c1ccc(CN2N=C(c3ccccc3)OCC2=O)cc1

- MEC [1]: 30 nM
SMILES: Cc1ccc(=O)n(Cc2ccc(C(C(=O)Nc3cccc(CCC(=O)O)c3C)C3CCCC3)cc2)n1 (racemic)

- MEC [1]: 6.5 nM
- Efficacy ([7]; filed as activator): 58%
SMILES: CC(C)C(CC(=O)O)c1ccc(Cl)c(NC(=O)[C@H](c2ccc(Cl)cc2)[C@@H](C)C(F)(F)F)c1 (stereo in doubt; 44a) [listing 1 of 2 here]

- MEC [1]: 200 nM
- clearance [5]: 12.8 mL/min/kg
- EC50 ([2]; CHO): 44 nM
- Efficacy [7]: 19%
SMILES: Cc1c(CCC(=O)O)cccc1NC(=O)[C@H](c1ccc(Cl)cc1)C1CCCC1

- MEC [1]: 1000 nM
- Efficacy [7]: 18%
SMILES: Cc1c(CCC(=O)O)cccc1NC(=O)[C@H](c1ccc(Cl)cc1)[C@@H](C)C(F)(F)F

- MEC [1]: 10000 nM
SMILES: CN(C(=O)C(c1ccc(CN2N=C(c3ccccc3)OCC2=O)cc1)C1CCCC1)c1cccc(CCC(=O)O)c1 (stereo not given)

- MEC [1]: 10 nM
SMILES: O=C(O)c1ccc(CNC(=O)C(c2ccc(CN3N=C(c4ccccc4)OCC3=O)cc2)C2CCCC2)cc1 (racemic)

- MEC [1]: 3 nM
- Efficacy ([7]; filed as activator): 47%
SMILES: CC(C)C(CC(=O)O)c1ccc(Cl)c(NC(=O)[C@H](c2ccc(Cl)cc2)[C@@H](C)C(F)(F)F)c1 (stereo in doubt; 44b) [listing 2 of 2 here]

- MEC [1]: 100 nM
SMILES: O=C(O)CCCCCNC(=O)[C@H](c1ccc(CN2N=C(c3ccccc3)OCC2=O)cc1)C1CCCC1

- MEC [1]: 3 nM
SMILES: Cc1c(CCC(=O)O)cccc1NC(=O)[C@H](c1ccc(CN2N=C(c3ccccc3)OCC2=O)cc1)[C@@H](C)C(F)(F)F

- EC50 ([2]; cho): 28 nM
- Activity [3]: 10 nM
SMILES: CC(C)C(CC(=O)O)c1ccc(Cl)c(NC(=O)[C@H](c2ccc(Cl)cc2)[C@@H](C)C(F)(F)F)c1 (stereo in doubt; 44a) [listing 2 of 2 here]

- MEC [1]: 10 nM
- EC50 ([2]; CHO): 111 nM
- Activity [3]: 31 nM
- Efficacy ([7]; filed as activator): 43%
SMILES: CCc1ccc([C@@H](C(=O)Nc2cc(C3(CC(=O)O)CC3)ccc2F)[C@@H](C)C(F)(F)F)cc1

- clearance [4]: 13.7 mL/min/kg
- MEC [1]: 1 nM
- clearance [5]: 55 mL/min/kg
- clearance [6]: 30 mL/min/kg
SMILES: O=C(Nc1cccc(CC2(C(=O)O)CC2)c1)[C@H](c1ccc(CN2N=C(c3ccccc3)OCC2=O)cc1)C1CCCC1

- MEC [1]: 30 nM
SMILES: CC(C)(Cc1cccc(NC(=O)[C@H](c2ccc(CN3N=C(c4ccccc4)OCC3=O)cc2)C2CCCC2)c1)C(=O)O

- MEC [1]: 0.3 nM
- Efficacy [7]: 34%
SMILES: C[C@H]([C@H](C(=O)Nc1cc(CC2(C(=O)O)CC2)ccc1F)c1ccc(Cl)cc1)C(F)(F)F

- MEC [1]: 30 nM
SMILES: CC[C@@H](C)[C@H](C(=O)Nc1cccc(CCC(=O)O)c1C)N1CCC(CN2N=C(c3ccccc3)OCC2=O)CC1

- MEC [1]: 300 nM
SMILES: Cc1c(C=C[C@H](c2ccc(CN3N=C(c4ccccc4)OCC3=O)cc2)C2CCCC2)cccc1CCC(=O)O (mixture of isomers)

- MEC [1]: 1000 nM
SMILES: Cc1c(CCC(=O)O)cccc1NC(=O)C(c1ccc(Cn2ncccc2=O)cc1)C1CCCC1 (racemic)

- Vd [8]: 1.5 L/kg
- clearance [4]: 25 mL/min/kg
- bioavailability [9]: 57%
- MEC [1]: 0.3 nM
- clearance [5]: 7.67 mL/min/kg
- half-life [10]: 11 h
- clearance [6]: 4 mL/min/kg
- half-life [11]: 4.3 h
- Efficacy ([7]; filed as activator): 63%
- Vd [12]: 3 L/kg
- bioavailability [13]: 84%
SMILES: C[C@H]([C@H](C(=O)Nc1cc(CC2(C(=O)O)CC2)ccc1Cl)c1ccc(Cl)cc1)C(F)(F)F

- MEC [1]: 3000 nM
SMILES: Cc1c(CCC(=O)O)cccc1C(=O)NC(c1ccc(CN2N=C(c3ccccc3)OCC2=O)cc1)C1CCCC1 (stereo not given)

- MEC [1]: 100 nM
- Efficacy [7]: 19%
SMILES: C[C@H]([C@H](C(=O)Nc1cccc(CC2(C(=O)O)CC2)c1Cl)c1ccc(Cl)cc1)C(F)(F)F

- MEC [1]: 30 nM
SMILES: O=C(O)[C@H]1Cc2cccc(NC(=O)[C@H](c3ccc(CN4N=C(c5ccccc5)OCC4=O)cc3)C3CCCC3)c2C1

- MEC [1]: 1 nM
SMILES: Cc1c(CCC(=O)O)cccc1NC(=O)[C@H](c1ccc(Cn2nc(-c3ccccc3)ccc2=O)cc1)C1CCCC1

- MEC [1]: 3 nM
- Efficacy ([7]; filed as activator): 44%
SMILES: Cc1ccc(CC2(C(=O)O)CC2)cc1NC(=O)[C@H](c1ccc(Cl)cc1)[C@@H](C)C(F)(F)F

Reference: ChEMBL document CHEMBL4808182, “Discovery of the Soluble Guanylate Cyclase Activator Runcaciguat (BAY 1101042)” (J Med Chem, 2021)
